Results on nine compounds are retold here after ChEMBL document CHEMBL1137746, “New insights into the antioxidant activity of hydroxycinnamic acids: Synthesis and physicochemical characterization of novel halogenated derivatives” (Eur J Med Chem, 2009).

Series [1] can be described thus: Octanol-water partition coefficient, log P of the compound.
The nature of series [2]: ABTS radical scavenging activity assessed as Trolox equivalent antioxidant capacity at 50 uM by spectrophotometric analysis. Format: physicochemical. The method, boiled down: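 ABTS•+ generated from 7 mM ABTS in water with 2.45 mM potassium persulfate, kept dark at room temperature 12–16 h. Ethanolic compound solutions added to 180 µL radical solution; absorbance followed over 20 min. Blank control set as 100% radical. Triplicate. TE = (A_control − A_test)/(A_control − A_trolox); Trolox reference.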

Series [3] is described as follows: DPPH radical scavenging activity assessed as Trolox equivalent antioxidant capacity at 50 uM after 40 mins. It counts as functional. The essentials:
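DPPH in ethanol; decrease in absorbance at 517 nm measured. Blank was ethanol; control was DPPH solution in ethanol. Triplicate. Trolox used as reference; TE = (A_control − A_test)/(A_control − A_trolox), A_control being DPPH solution without sample.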
A general note: The DPPH test is a chemical assay of radical scavenging.

As a reminder, the logP is a log measure of how a compound divides between an organic and an aqueous phase. On to `COc1cc(/C=C/C(=O)O)cc(Br)c1O`, for which the lipophilicity (logP) in series [1] was 2.25. Moreover, the Activity in series [2] worked out at 2.554; in series [3], 0.808.
For `COc1cc(/C=C/C(=O)O)cc(OC)c1O` [SINAPINATE], the figures for the Activity in series [2] and in series [3] were 2.538 and 0.862, respectively.
As to `CCOC(=O)/C=C/c1cc(O)c(O)c(Br)c1`, the logP in series [1] was 2.58. Moreover, the Activity in series [2] worked out at 2.527; in series [3] it was 0.938.
In the same order, the values of `CCOC(=O)/C=C/c1ccc(O)c(OC)c1` [ETHYL FERULATE] are 2.02, 2.538 and 0.593.
In series [1], `CCOC(=O)/C=C/c1ccc(O)c(O)c1` [ETHYL CAFFEATE] yielded a logP of 1.75. The figures for the Activity in series [2] and in series [3] were 2.558 and 0.877, respectively.
With `O=C(O)/C=C/c1ccc(O)c(O)c1` [CAFFEIC ACID], the figures for the Activity in series [2] and in series [3] were 2.538 and 0.978, respectively.
In series [1], `COc1cc(/C=C/C(=O)O)ccc1O` [FERULATE] had a logP of 1.42. Moreover, the Activity came out at 2.534 in series [2] and 0.781 in series [3].
Regarding `CCOC(=O)/C=C/c1cc(Br)c(O)c(OC)c1`, the logP in series [1] amounted to 2.85. In addition, the results for the Activity in series [2] and in series [3] were 2.558 and 0.558, respectively.
As to `O=C(O)/C=C/c1cc(O)c(O)c(Br)c1`, the log partition coefficient (logP) in series [1] was 1.98. For the same compound, the Activity in series [2] was found to be 2.496; in series [3], 1.01.
